Assay results published in ChEMBL document CHEMBL3244289, “Synthesis and antibacterial activity of 2'-substituted chelocardin analogues” (1979).
The source made the active and inactive calls. No cut-off for these calls is given here.

What was measured:
[1] = test system: Pasteurella multocida; test: Antibacterial activity against Pasteurella multocida 10544 by two-fold agar dilution method; format: functional
Method in brief: (§1)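 MIC determined by twofold serial dilution in brain-heart infusion agar. Values are reported in µg/mL.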

[2] = test system: Enterococcus; test: Antibacterial activity against Enterococcus 89 by two-fold agar dilution method; format: functional; method in brief: as §1
[3] = test system: Klebsiella pneumoniae; test: Antibacterial activity against Klebsiella pneumoniae 8045 by two-fold agar dilution method; format: functional; method in brief: as §1
[4] = test system: Streptococcus pyogenes; test: Antibacterial activity against Streptococcus pyogenes C-203 by two-fold agar dilution method; format: functional; method in brief: as §1
[5] = test system: Staphylococcus aureus; test: Antibacterial activity against Staphylococcus aureus Smith by two-fold agar dilution method; format: functional; method in brief: as §1
[6] = test system: Escherichia coli; test: Antibacterial activity against Escherichia coli Juhl by two-fold agar dilution method; format: functional; method in brief: as §1
[7] = test system: Pseudomonas aeruginosa; test: Antibacterial activity against Pseudomonas aeruginosa by two-fold agar dilution method; format: functional, organism-based; method in brief: as §1
[8] = test system: Staphylococcus aureus; test: Antibacterial activity against Staphylococcus aureus 45 by two-fold agar dilution method; format: functional; method in brief: as §1
[9] = test system: Salmonella typhi; test: Antibacterial activity against Salmonella typhi by two-fold agar dilution method; format: functional, Salmonella enterica subsp. enterica serovar Typhi; conditions: Salmonella enterica
Method in brief: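 MIC in µg/mL by twofold serial agar dilution on brain-heart infusion agar.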

[10] = test system: Proteus mirabilis; test: Antibacterial activity against Proteus mirabilis by two-fold agar dilution method; format: functional; method in brief: as §1
[11] = test system: Proteus vulgaris; test: Antibacterial activity against Proteus vulgaris by two-fold agar dilution method; format: functional; method in brief: as §1

Compound | MIC [1] [µg/mL] | MIC [2] [µg/mL] | MIC [3] [µg/mL] | MIC [4] [µg/mL] | MIC [5] [µg/mL] | MIC [6] [µg/mL] | Activity [7] | MIC [8] [µg/mL] | MIC [9] [µg/mL] | MIC [10] [µg/mL] | MIC [11] [µg/mL]
C/C(=N\NC(N)=O)C1=C(O)[C@H](N)[C@@H]2Cc3c(c(O)c4c(O)c(C)ccc4c3C)C(=O)[C@]2(O)C1=O.Cl | 1.56 | 50 | 12.5 | 25 | 25 | 25 | inactive | 25 | 6.2 | 25 | 12.5
C/C(=N\NC(=O)c1ccc(N)cc1)C1=C(O)[C@H](N)[C@@H]2Cc3c(c(O)c4c(O)c(C)ccc4c3C)C(=O)[C@]2(O)C1=O.Cl (stereo in doubt) | 1.56 | 50 | 12.5 | 25 | 50 | 50 | inactive | 50 | 12.5 | 12.5 | 12.5
CNC(=O)N/N=C(\C)C1=C(O)[C@H](N)[C@@H]2Cc3c(c(O)c4c(O)c(C)ccc4c3C)C(=O)[C@]2(O)C1=O.Cl | 3.1 | 50 | 12.5 | 25 | 25 | 50 | inactive | 50 | 25 | 50 | 25
C/C(=N\NC(=O)c1ccc(O)cc1)C1=C(O)[C@H](N)[C@@H]2Cc3c(c(O)c4c(O)c(C)ccc4c3C)C(=O)[C@]2(O)C1=O.Cl (stereo in doubt) | 3.1 | 100 | 25 | 50 | 50 | 50 | inactive | 50 | 25 | 12.5 | 12.5
C/C(=N\NC(=O)c1ccco1)C1=C(O)[C@H](N)[C@@H]2Cc3c(c(O)c4c(O)c(C)ccc4c3C)C(=O)[C@]2(O)C1=O.Cl (stereo in doubt) | 3.1 | > 100 | 50 | 50 | > 100 | > 100 | inactive | > 100 | 25 | 50 | 50
C/C(=N\c1ccc(Cl)cc1)C1=C(O)[C@H](N)[C@@H]2Cc3c(c(O)c4c(O)c(C)ccc4c3C)C(=O)[C@]2(O)C1=O.Cl | 0.39 | 25 | 3.1 | 6.2 | 6.2 | 25 | inactive | 6.2 | 3.1 | 3.1 | 1.56
C/C(=N\N1CCOC1=O)C1=C(O)[C@H](N)[C@@H]2Cc3c(c(O)c4c(O)c(C)ccc4c3C)C(=O)[C@]2(O)C1=O.Cl | 1.6 | 25 | 25 | 25 | 25 | 25 | inactive | 25 | 25 | 12.5 | 6.2
C=CCNC(=O)N/N=C(\C)C1=C(O)[C@H](N)[C@@H]2Cc3c(c(O)c4c(O)c(C)ccc4c3C)C(=O)[C@]2(O)C1=O.Cl | 0.78 | 50 | 6.2 | 12.5 | 25 | 25 | inactive | 25 | 12.5 | 6.2 | 12.5
CCCNC(=O)N/N=C(\C)C1=C(O)[C@H](N)[C@@H]2Cc3c(c(O)c4c(O)c(C)ccc4c3C)C(=O)[C@]2(O)C1=O.Cl | 0.78 | 50 | 6.2 | 12.5 | 25 | 25 | inactive | 25 | 6.2 | 6.2 | 6.2
C/C(=N\c1ccc(O)cc1)C1=C(O)[C@H](N)[C@@H]2Cc3c(c(O)c4c(O)c(C)ccc4c3C)C(=O)[C@]2(O)C1=O.Cl | 0.78 | 25 | 3.1 | 12.5 | 12.5 | 50 | inactive | 12.5 | 6.2 | 6.2 | 3.1
C/C(=N\N(C)C)C1=C(O)[C@H](N)[C@@H]2Cc3c(c(O)c4c(O)c(C)ccc4c3C)C(=O)[C@]2(O)C1=O.Cl | 0.78 | 6.2 | 6.2 | 6.2 | 12.5 | 12.5 | inactive | 12.5 | 3.1 | 6.2 | 6.2
C/C(=N\NC(N)=S)C1=C(O)[C@H](N)[C@@H]2Cc3c(c(O)c4c(O)c(C)ccc4c3C)C(=O)[C@]2(O)C1=O.Cl | 3.1 | 100 | 25 | 25 | 50 | 100 | inactive | 50 | 25 | 50 | 50
